# Assay results reported in ChEMBL document CHEMBL3352075, “Discovery of potent 1H-imidazo[4,5-b]pyridine-based c-Met kinase inhibitors via mechanism-directed structural optimization” (Bioorg Med Chem Lett, 2015).
# Assays:
# [1] = Antiproliferative activity against human EBC1 cells after 72 hrs by sulforhodamine B assay; details: EBC-1, 72 h
# [2] = molecular target: Macrophage-stimulating protein receptor (Homo sapiens) (UniProt Q04912); experiment: Inhibition of RON (unknown origin) at 1 uM by ELISA method
# Method in brief: (§1)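 Kinase profiling by ELISA kinase assay across a panel of tyrosine kinases, each tested at a single 1.0 µM compound concentration. Read-out is percent inhibition rate.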
# [3] = molecular target: Fibroblast growth factor receptor 2 (Homo sapiens) (UniProt P21802); experiment: Inhibition of FGFR2 (unknown origin) at 1 uM by ELISA method; method in brief: as §1
# [4] = molecular target: Platelet-derived growth factor receptor alpha (Homo sapiens) (UniProt P16234); experiment: Inhibition of PDGFRalpha (unknown origin) at 1 uM by ELISA method; method in brief: as §1
# [5] = molecular target: Proto-oncogene tyrosine-protein kinase Src (Homo sapiens) (UniProt P12931); details: at 1 µM
# [6] = molecular target: Fibroblast growth factor receptor 1 (Homo sapiens) (UniProt P11362); experiment: Inhibition of FGFR1 (unknown origin) at 1 uM by ELISA method; method in brief: as §1
# [7] = molecular target: Tyrosine-protein kinase ABL1 (Homo sapiens) (UniProt P00519); details: at 1 µM
# [8] = molecular target: Hepatocyte growth factor receptor (Homo sapiens, UniProt P08581); experiment: Inhibition of recombinant c-Met (unknown origin) using poly (Glu,Tyr)4:1 substrate incubated for 60 mins by ELISA method
# [9] = molecular target: Insulin-like growth factor 1 receptor (Homo sapiens) (UniProt P08069); experiment: Inhibition of IGF1R (unknown origin) at 1 uM by ELISA method; method in brief: as §1
# [10] = molecular target: ALK tyrosine kinase receptor (Homo sapiens) (UniProt Q9UM73); experiment: Inhibition of ALK (unknown origin) at 1 uM by ELISA method; method in brief: as §1
# [11] = molecular target: Tyrosine-protein kinase receptor UFO (Homo sapiens) (UniProt P30530); experiment: Inhibition of AXL (unknown origin) at 1 uM by ELISA method; method in brief: as §1
# [12] = molecular target: Vascular endothelial growth factor receptor 2 (Homo sapiens) (UniProt P35968); details: at 1 µM
# [13] = molecular target: Receptor tyrosine-protein kinase erbB-4 (Homo sapiens) (UniProt Q15303); experiment: Inhibition of ErbB4 (unknown origin) at 1 uM by ELISA method; method in brief: as §1
# [14] = molecular target: Platelet-derived growth factor receptor beta (Homo sapiens) (UniProt P09619); experiment: Inhibition of PDGFRbeta (unknown origin) at 1 uM by ELISA method; method in brief: as §1
# [15] = molecular target: Vascular endothelial growth factor receptor 1 (Homo sapiens) (UniProt P17948); experiment: Inhibition of FLT1 (unknown origin) at 1 uM by ELISA method; method in brief: as §1
# [16] = molecular target: Fibroblast growth factor receptor 1 (Homo sapiens) (UniProt P11362); details: 10 nM
# [17] = molecular target: Macrophage-stimulating protein receptor (Homo sapiens) (UniProt Q04912); experiment: Inhibition of RON (unknown origin) at 0.1 uM by ELISA method
# [18] = molecular target: Tyrosine-protein kinase receptor UFO (Homo sapiens) (UniProt P30530); experiment: Inhibition of AXL (unknown origin) at 0.1 uM by ELISA method
smiles,measurement,setting,value
Nc1nccc(Oc2ccc(NC(=O)C3(C(=O)Nc4ccc(F)cc4)CC3)cc2F)c1NCC(=O)O,IC50,[1],< 10 µM
O=C(Nc1ccc(Oc2nc3c([nH]c(=O)n3CCN3CCNCC3)c3ncccc23)c(F)c1)c1cccn(-c2ccc(F)cc2)c1=O,IC50,[1],> 50 µM
O=C(Nc1ccc(F)cc1)C1(C(=O)Nc2ccc(Oc3ccnc4[nH]c(=O)[nH]c34)c(F)c2)CC1,inhibition,[2],43.2%
same,inhibition,[3],37.2%
same,inhibition,[4],22.6%
same,inhibition,[5],0%
same,inhibition,[6],7.4%
same,IC50,[1],0.24 µM
same,inhibition,[7],0%
same,IC50,[8],0.209 µM
same,inhibition,[9],33.6%
same,inhibition,[10],2.5%
same,inhibition,[11],41.6%
same,inhibition,[12],0%
same,inhibition,[13],24.3%
same,inhibition,[14],0%
same,inhibition,[15],13.3%
CCN(CC)CCNC(=O)c1c(C)[nH]c(/C=C2\C(=O)Nc3ccc(F)cc32)c1C,inhibition,[4],68.4%
same,inhibition,[15],66.6%
O=C(Nc1ccc(Oc2nc3c([nH]c(=O)n3Cc3ccc(O)cc3)c3ncccc23)c(F)c1)c1cccn(-c2ccc(F)cc2)c1=O,IC50,[1],> 50 µM
Nc1ncnc2c1c(-c1cccc(OCc3ccccc3)c1)cn2C1CC(CN2CCC2)C1 (stereo not drawn),inhibition,[9],56.6%
COc1cc(CCc2cc(NC(=O)c3ccc(N4C[C@@H](C)N[C@@H](C)C4)cc3)n[nH]2)cc(OC)c1,inhibition,[16],95.1%
Nc1c(Oc2ccc(NC(=O)C3(C(=O)Nc4ccc(F)cc4)CC3)cc2F)ccnc1NC(=O)CCl,IC50,[1],< 10 µM
O=C(Nc1ccc(F)cc1)C1(C(=O)Nc2ccc(Oc3ccnc4c3nc3n4CCCC3)c(F)c2)CC1,IC50,[1],> 10 µM
same,IC50,[8],0.26 µM
COc1cc2nccc(Oc3ccc(NC(=O)C4(C(=O)Nc5ccc(F)cc5)CC4)cc3)c2cc1OC,inhibition,[17],100%
same,inhibition,[18],100%
CN1CCC(Cn2c(=O)[nH]c3c4ncccc4c(Oc4ccc(NC(=O)c5cccn(-c6ccc(F)cc6)c5=O)cc4F)nc32)CC1,IC50,[1],19.8 µM
